Test results: ChEMBL document CHEMBL1154746, “Anti-oxidant and anti-bacterial activities of novel N'-arylmethylidene-2-(3, 4-dimethyl-5, 5-dioxidopyrazolo[4,3-c][1,2]benzothiazin-2(4H)-yl) acetohydrazides” (2010)
In brackets after ≈: the same amount, converted by molar mass.

Assays:
Type in all cases: functional
Escherichia coli = experiment: Antimicrobial activity against Escherichia coli after 24 hrs by agar dilution technique
Procedure, shortened: (§1)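 Suspensions of E. coli, B. subtilis and Staphylococcus aureus were prepared at about 10⁵–10⁶ CFU/well, and test compounds were applied to the wells over a concentration range. MIC was taken as the lowest concentration with no apparent growth, disregarding a single colony or a faint haze from the inoculum.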

Staphylococcus aureus = experiment: Antimicrobial activity against Staphylococcus aureus after 24 hrs by agar dilution technique; procedure, shortened: as §1
Bacillus subtilis = experiment: Antimicrobial activity against Bacillus subtilis after 24 hrs by agar dilution technique; procedure, shortened: as §1
[1] = Antioxidant activity assessed as superoxide radical scavenging activity measured as formazone formation by spectrophotometry relative to control; set-up: concentration or dose not given beside the values
Procedure, shortened: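 NADH–NBT–PMS superoxide-generating mixture in 0.1 M phosphate buffer, pH 7.4, with reagents made up in buffer. Sample was added from a 1 mM DMSO solution. The reaction ran at room temperature, and superoxide formation was followed as blue formazan absorbance at 560 nm. Lower absorbance was read as higher scavenging.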

| Structure (SMILES) | MIC (Escherichia coli) [µg/mL] | MIC (Staphylococcus aureus) [µg/mL] | MIC (Bacillus subtilis) [µg/mL] | Activity [1] [%] |
| --- | --- | --- | --- | --- |
| Cc1c2c(nn1CC(=O)N/N=C/c1ccc(F)cc1)-c1ccccc1S(=O)(=O)N2C | > 200 | > 200 | > 200 | 17.4 |
| Cc1c2c(nn1CC(=O)N/N=C/c1ccc([N+](=O)[O-])cc1)-c1ccccc1S(=O)(=O)N2C | > 200 | > 200 | > 200 | 23.7 |
| Cc1c2c(nn1CC(=O)N/N=C/c1ccccc1[N+](=O)[O-])-c1ccccc1S(=O)(=O)N2C | > 200 | > 200 | > 200 | 28.8 |
| Cc1c2c(nn1CC(=O)N/N=C/c1ccccc1Cl)-c1ccccc1S(=O)(=O)N2C | > 200 | > 200 | > 200 | 44.2 |
| Cc1c2c(nn1CC(=O)N/N=C/c1ccc(Cl)c(Cl)c1)-c1ccccc1S(=O)(=O)N2C | > 200 | > 200 | > 200 | 51.5 |
| CN(C)[C@@H]1C(O)=C(C(N)=O)C(=O)[C@@]2(O)C(O)=C3C(=O)c4c(O)cccc4[C@@](C)(O)[C@H]3C[C@@H]12 [TETRACYCLINE] | 0.25 (≈ 0.563 µM) | 0.78 (≈ 1.76 µM) | 0.35 (≈ 0.788 µM) | – |
| Cc1c2c(nn1CC(=O)N/N=C/c1ccc(Cl)cc1)-c1ccccc1S(=O)(=O)N2C | > 200 | > 200 | > 200 | 23.3 |
| CCCOC(=O)c1cc(O)c(O)c(O)c1 | – | – | – | 91.3 |

The next lines start with results.

| MIC (Escherichia coli) [µg/mL] | MIC (Staphylococcus aureus) [µg/mL] | MIC (Bacillus subtilis) [µg/mL] | Structure (SMILES) | Activity [1] [%] |
| --- | --- | --- | --- | --- |
| > 200 | > 200 | > 200 | Cc1c2c(nn1CC(=O)N/N=C/c1ccc(Cl)cc1Cl)-c1ccccc1S(=O)(=O)N2C | 48.7 |
| > 200 | > 200 | > 200 | Cc1c2c(nn1CC(=O)N/N=C/c1cccc([N+](=O)[O-])c1)-c1ccccc1S(=O)(=O)N2C | 52.2 |
| 5 (≈ 11.3 µM) | > 200 | 39 (≈ 88.3 µM) | Cc1c2c(nn1CC(=O)N/N=C/c1ccc(O)cc1O)-c1ccccc1S(=O)(=O)N2C | 98.3 |
| 17 (≈ 36.2 µM) | > 200 | > 200 | COc1ccc(/C=N/NC(=O)Cn2nc3c(c2C)N(C)S(=O)(=O)c2ccccc2-3)c(OC)c1 | 53.1 |
| 11 (≈ 23.4 µM) | > 200 | 47 (≈ 100 µM) | CCOc1cc(/C=N/NC(=O)Cn2nc3c(c2C)N(C)S(=O)(=O)c2ccccc2-3)ccc1O | 71.1 |
| 27 (≈ 65.8 µM) | > 200 | 95 (≈ 231 µM) | Cc1c2c(nn1CC(=O)N/N=C/c1cccnc1)-c1ccccc1S(=O)(=O)N2C | 25.1 |
| 28 (≈ 68.2 µM) | > 200 | 88 (≈ 214 µM) | Cc1c2c(nn1CC(=O)N/N=C/c1ccccn1)-c1ccccc1S(=O)(=O)N2C | 24 |
| 23 (≈ 52.3 µM) | > 200 | 69 (≈ 157 µM) | COc1cccc(/C=N/NC(=O)Cn2nc3c(c2C)N(C)S(=O)(=O)c2ccccc2-3)c1 | 44.9 |
| 24 (≈ 57.8 µM) | 61 (≈ 147 µM) | 82 (≈ 197 µM) | Cc1c2c(nn1CC(=O)N/N=C/c1ccsc1)-c1ccccc1S(=O)(=O)N2C | 16.5 |
| 23 (≈ 55.4 µM) | 55 (≈ 132 µM) | 77 (≈ 185 µM) | Cc1c2c(nn1CC(=O)N/N=C/c1cccs1)-c1ccccc1S(=O)(=O)N2C | 14.6 |
| 69 (≈ 169 µM) | > 200 | > 200 | Cc1c2c(nn1CC(=O)N/N=C/c1ccccc1)-c1ccccc1S(=O)(=O)N2C | 33.9 |
